Experimental data from ChEMBL document CHEMBL1649344, “Abyssomicin I, a modified polycyclic polyketide from Streptomyces sp. CHI39” (2010).
Converted amounts (≈) assume the structure as drawn. The source made the active and inactive calls. No cut-off for these calls is given here.

Experiments:
Micrococcus luteus [1] = assay: Antimicrobial activity against Micrococcus luteus ATCC 9343 after 20 hrs; type: functional; details: ATCC 9343, 20 h
Outline: (§1)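 Broth microdilution in Mueller Hinton broth. Test bacteria are pre-grown 20 h at 30 °C on a reciprocal shaker, pelleted, and resuspended in saline at 1 × 10^5 cells/mL. Each well holds medium, cell suspension (1:10 of the well volume) and sample in DMSO. Plates are incubated 20 h at 30 °C, then growth is read as absorbance at 650 nm.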

Bacillus subtilis [2] = assay: Antimicrobial activity against Bacillus subtilis PCI219 after 20 hrs; type: functional; details: PCI219, 20 h; outline: as §1
Staphylococcus aureus [3] = assay: Antimicrobial activity against Staphylococcus aureus IFO12732 after 20 hrs; type: functional; details: IFO12732, 20 h; outline: as §1
Escherichia coli = assay: Antimicrobial activity against Escherichia coli NIH-JC2 at 100 uM after 20 hrs; type: functional, organism-based
Outline: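 E. coli is grown in Mueller Hinton broth for 20 h at 30 °C with shaking, spun down, and brought to 1 × 10^5 cells/mL in saline. This suspension is mixed in wells with medium and DMSO sample solution. The plate is incubated 20 h at 37 °C and growth is read at 650 nm.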

Candida albicans = assay: Antimicrobial activity against Candida albicans IFO1594 at 100 uM after 20 hrs; type: functional, organism-based
Outline: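 C. albicans is cultured in yeast nitrogen base with 2% glucose for 20 h at 30 °C, harvested, and suspended in saline at 1 × 10^5 cells/mL. The suspension is combined in wells with the same medium and sample in DMSO. After 20 h at 30 °C, absorbance at 650 nm gives growth.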

Micrococcus luteus [4] = assay: Antimicrobial activity against Micrococcus luteus ATCC 9343 at 100 uM after 20 hrs; type: functional, organism-based; outline: as §1
Bacillus subtilis [5] = assay: Antimicrobial activity against Bacillus subtilis PCI219 at 100 uM after 20 hrs; type: functional, organism-based; outline: as §1
Staphylococcus aureus [6] = assay: Antimicrobial activity against Staphylococcus aureus IFO12732 at 100 uM after 20 hrs; type: functional, organism-based; outline: as §1

Row | MIC (Micrococcus luteus [1]) [µg/mL] | MIC (Bacillus subtilis [2]) [µg/mL] | MIC (Staphylococcus aureus [3]) [µg/mL] | Structure (SMILES) | Activity (Escherichia coli) | Activity (Candida albicans) | Activity (Micrococcus luteus [4]) | Activity (Bacillus subtilis [5]) | Activity (Staphylococcus aureus [6])
1 | 29 (≈ 83.7 µM) | 29 (≈ 83.7 µM) | 29 (≈ 83.7 µM) | C[C@@H]1CCC(=O)C2=C3O[C@@]4(C)[C@H](C)C[C@@]3(OC2=O)[C@H](/C=C/C1=O)[C@H]4O | inactive | inactive |  |  | 
2 |  |  |  | C[C@@H]1CCC(=O)C2=C3O[C@@]4(C)[C@H](C)C[C@@]3(OC2=O)[C@H](/C=C/[C@H]1O)[C@H]4O | inactive | inactive | inactive | inactive | inactive
